Test results as given in ChEMBL document CHEMBL1137664, “Conflicting requirements of Plasmodium falciparum dihydrofolate reductase mutations conferring resistance to pyrimethamine-WR99210 combination” (Antimicrob Agents Chemother, 2007).

Experiments:
[1] = Inhibition of WR99210-resistant form-3 Plasmodium falciparum N51I, C59R, N108T, I164L mutant expressed in Escherichia coli BL21(DE3)
In short: (§1)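 The recombinant enzyme was expressed in E. coli BL21(DE3) and purified by methotrexate-Sepharose affinity chromatography. Each reaction was started by adding 0.008 to 0.01 U of enzyme in the presence of varying inhibitor amounts. DHFR activity was read on a microplate spectrophotometer, and IC50 was taken from the inhibition data.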

[2] = Inhibition of Plasmodium falciparum DHFR QM template N51I, C59R, S108N, I164L mutant expressed in Escherichia coli BL21(DE3); in short: as §1
[3] = Inhibition of pyrimethamine-resistant form-3 Plasmodium falciparum N51I, C59R, S108N, I164L, I150V, N182I, N201D mutant expressed in Escherichia coli BL21(DE3) by Michaelis-Menten based competitive inhibition assay
[4] = Inhibition of pyrimethamine-resistant form-1 Plasmodium falciparum N51I, C59R, S108N, I164L, D187A mutant expressed in Escherichia coli BL21(DE3) by Michaelis-Menten based competitive inhibition assay
[5] = Inhibition of pyrimethamine-resistant form-1 Plasmodium falciparum N51I, C59R, S108N, I164L, D187A mutant expressed in Escherichia coli BL21(DE3); in short: as §1
[6] = Inhibition of WR99210-resistant form-2 Plasmodium falciparum N51I, C59R, N108S, I164L mutant expressed in Escherichia coli BL21(DE3); in short: as §1
[7] = Inhibition of WR99210-resistant form-1 Plasmodium falciparum I51N, C59R, N108S, I164L mutant expressed in Escherichia coli BL21(DE3) by Michaelis-Menten based competitive inhibition assay
[8] = Inhibition of Plasmodium falciparum DHFR-TS QM template N51I, C59R, S108N, I164L mutant expressed in Escherichia coli BL21(DE3) by Michaelis-Menten based competitive inhibition assay
[9] = Inhibition of pyrimethamine-resistant form-3 Plasmodium falciparum N51I, C59R, S108N, I164L, I150V, N182I, N201D mutant expressed in Escherichia coli BL21(DE3); in short: as §1
[10] = Inhibition of WR99210-resistant form-A Plasmodium falciparum DHFR-TS I51N, C59R, N108S, L164I, D54N mutant expressed in Escherichia coli BL21(DE3); in short: as §1
[11] = Inhibition of WR99210-resistant form-2 Plasmodium falciparum N51I, C59R, N108S, I164L mutant expressed in Escherichia coli BL21(DE3) by Michaelis-Menten based competitive inhibition assay
[12] = Inhibition of WR99210-resistant form-3 Plasmodium falciparum N51I, C59R, N108T, I164L mutant expressed in Escherichia coli BL21(DE3) by Michaelis-Menten based competitive inhibition assay
[13] = Inhibition of Plasmodium falciparum DHFR-TS QM template N51I, C59R, S108N, I164L mutant expressed in Escherichia coli BL21(DE3); in short: as §1
[14] = Inhibition of WR99210-resistant form-1 Plasmodium falciparum I51N, C59R, N108S, I164L mutant expressed in Escherichia coli BL21(DE3); in short: as §1
[15] = Inhibition of Plasmodium falciparum DHFR QM template N51I, C59R, S108N, I164L mutant expressed in Escherichia coli BL21(DE3) by Michaelis-Menten based competitive inhibition assay
[16] = biological target: T1, Bifunctional dihydrofolate reductase-thymidylate synthase (Plasmodium falciparum (isolate 3D7), UniProt Q8I1R6, C59R/I164L/K96N/N51I/S108N); assay: Inhibition of pyrimethamine-resistant form-2 Plasmodium falciparum N51I, C59R, S108N, I164L, K96N mutant expressed in Escherichia coli BL21(DE3) by Michaelis-Menten based competitive inhibition assay
T1 sequence (Q8I1R6 whole entry N51I/C59R/K96N/S108N/I164L): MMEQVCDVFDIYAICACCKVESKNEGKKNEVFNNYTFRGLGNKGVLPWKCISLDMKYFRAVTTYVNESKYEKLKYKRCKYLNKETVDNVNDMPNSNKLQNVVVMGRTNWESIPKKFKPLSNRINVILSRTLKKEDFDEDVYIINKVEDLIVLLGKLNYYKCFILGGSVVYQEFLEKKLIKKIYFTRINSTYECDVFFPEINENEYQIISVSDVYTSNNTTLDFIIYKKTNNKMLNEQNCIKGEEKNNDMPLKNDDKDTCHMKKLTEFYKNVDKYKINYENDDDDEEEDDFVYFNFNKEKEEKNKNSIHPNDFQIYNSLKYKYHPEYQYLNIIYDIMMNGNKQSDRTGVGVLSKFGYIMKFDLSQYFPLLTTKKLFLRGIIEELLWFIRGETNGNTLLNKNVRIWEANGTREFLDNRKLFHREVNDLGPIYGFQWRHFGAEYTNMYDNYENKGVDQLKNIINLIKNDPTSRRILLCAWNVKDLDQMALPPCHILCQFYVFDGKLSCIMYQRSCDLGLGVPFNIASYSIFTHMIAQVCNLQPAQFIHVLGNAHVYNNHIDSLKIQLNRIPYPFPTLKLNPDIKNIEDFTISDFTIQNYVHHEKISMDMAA

[17] = biological target: T1, Bifunctional dihydrofolate reductase-thymidylate synthase; assay: Inhibition of pyrimethamine-resistant form-2 Plasmodium falciparum N51I, C59R, S108N, I164L, K96N mutant expressed in Escherichia coli BL21(DE3)

CCc1nc(N)nc(N)c1-c1ccc(Cl)cc1 [PYRIMETHAMINE]
IC50 [1]: 1820 nM
IC50 [2]: 420 nM
Ki [3]: 1.07 nM
Ki [4]: 1.24 nM
IC50 [5]: 870 nM
IC50 [6]: 10 nM
Ki [7]: 3.57 nM
Ki [8]: 2.1 nM
IC50 [9]: 3470 nM
IC50 [10]: 7200 nM
Ki [11]: 7.26 nM
Ki [12]: 15.5 nM
IC50 [13]: 170 nM
IC50 [14]: 90 nM
Ki [15]: 1.9 nM

CC1(C)N=C(N)N=C(N)N1OCCCOc1cc(Cl)c(Cl)cc1Cl
IC50 [1]: 680 nM
IC50 [2]: 50 nM
Ki [3]: 147 nM
Ki [4]: 514 nM
IC50 [5]: 50 nM
IC50 [6]: 60 nM
Ki [16]: 292 nM
Ki [7]: 8.09 nM
Ki [8]: 209 nM
IC50 [9]: 920 nM
IC50 [10]: 40000 nM
Ki [11]: 17.6 nM
Ki [12]: 72.4 nM
IC50 [13]: 160 nM
IC50 [14]: 200 nM
IC50 [17]: 90 nM
Ki [15]: 859 nM
